Laboratory results published in ChEMBL document CHEMBL4266040, “Structure-Based Engineering of Irreversible Inhibitors against Histone Lysine Demethylase KDM5A” (J Med Chem, 2018).
Calls of active or inactive are those of the source. The calls are words filed in the database; no cut-off is given here.

Assays:
[1] = target: T1, Lysine-specific demethylase 4A (Homo sapiens, UniProt O75164); assay: Inhibition of KDM4A (1 to 350 residues) (unknown origin) using H3 ( 1 to 15 residues) K9me3 as substrate preincubated for 15 min followed by substrate addition measured after 15 mins by FDH-coupled demethylase assay
T1 sequence (O75164 whole entry): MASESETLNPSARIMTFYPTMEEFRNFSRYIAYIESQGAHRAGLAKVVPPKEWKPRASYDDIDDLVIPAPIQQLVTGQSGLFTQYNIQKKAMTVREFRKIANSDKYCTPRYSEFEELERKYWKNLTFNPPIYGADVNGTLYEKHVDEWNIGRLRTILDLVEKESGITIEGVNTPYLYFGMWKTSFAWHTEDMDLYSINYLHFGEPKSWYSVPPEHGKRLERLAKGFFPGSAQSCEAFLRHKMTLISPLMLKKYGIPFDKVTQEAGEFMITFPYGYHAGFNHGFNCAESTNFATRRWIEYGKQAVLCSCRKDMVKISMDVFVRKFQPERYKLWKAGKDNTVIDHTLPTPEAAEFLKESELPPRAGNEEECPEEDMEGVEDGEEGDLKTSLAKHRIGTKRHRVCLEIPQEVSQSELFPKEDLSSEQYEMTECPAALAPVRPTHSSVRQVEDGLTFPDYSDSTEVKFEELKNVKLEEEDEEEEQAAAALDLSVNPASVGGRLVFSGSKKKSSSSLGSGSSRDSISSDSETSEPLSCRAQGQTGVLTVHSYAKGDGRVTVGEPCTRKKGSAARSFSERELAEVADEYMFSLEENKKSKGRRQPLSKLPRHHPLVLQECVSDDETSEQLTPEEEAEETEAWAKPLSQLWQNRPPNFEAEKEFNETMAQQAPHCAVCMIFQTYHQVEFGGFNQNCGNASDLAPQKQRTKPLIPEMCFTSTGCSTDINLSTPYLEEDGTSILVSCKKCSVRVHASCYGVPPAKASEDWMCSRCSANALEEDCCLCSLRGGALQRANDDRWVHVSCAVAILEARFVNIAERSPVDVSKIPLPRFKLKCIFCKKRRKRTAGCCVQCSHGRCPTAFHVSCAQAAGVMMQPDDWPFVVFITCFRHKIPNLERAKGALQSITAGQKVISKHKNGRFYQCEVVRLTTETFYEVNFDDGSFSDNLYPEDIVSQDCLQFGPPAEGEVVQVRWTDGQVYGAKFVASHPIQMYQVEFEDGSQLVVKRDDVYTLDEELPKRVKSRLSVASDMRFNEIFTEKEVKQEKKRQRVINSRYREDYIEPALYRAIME

[2] = target: T2, Lysine-specific demethylase 5A (Homo sapiens, UniProt P29375); assay: Inhibition of KDM5A ARID/PhD1 domain deletion mutant (1 to 739 residues) (unknown origin) using H3 ( 1 to 24 residues) K4me3 as substrate preincubated for 15 min followed by substrate addition measured after 15 mins by FDH-coupled demethylase assay
[3] = target: Lysine-specific demethylase 6A (Homo sapiens, UniProt O15550); assay: Inhibition of KDM6A (880 to 1401 residues) (unknown origin) using H3 ( 21 to 44 residues) K27me3 as substrate preincubated for 15 min followed by substrate addition measured after 15 mins by FDH-coupled demethylase assay
[4] = target: T2, Lysine-specific demethylase 5A; assay: Binding affinity to KDM5A ARID/PhD1 domain deletion mutant (1 to 588 residues) (unknown origin) by ITC assay
Homo sapiens [5] = species: Homo sapiens; assay: Selectivity ratio of IC50 for KDM4A (1 to 350 residues) (unknown origin) to IC50 for KDM5A ARID/PhD1 domain deletion mutant (1 to 739 residues) (unknown origin)
Homo sapiens [6] = species: Homo sapiens; assay: Selectivity ratio of IC50 for KDM5A ARID/PhD1 domain deletion mutant (1 to 739 residues) (unknown origin) to IC50 for KDM6A (880 to 1401 residues) (unknown origin)
[7] = target: T1, Lysine-specific demethylase 4A; assay: Irreversible inhibition of recombinant KDM4A (1 to 350 residues) (unknown origin) expressed in Escherichia coli using H3 (1 to 21 residues) K9me3 as substrate preincubated for 10 mins followed by substrate/alphaKG/(NH4)2Fe(SO4)2 addition measured after 1 hr by alphaLISA assay
Method in brief: (§1)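 AlphaLISA using antibody to H3K4 (KDM5B) or H3K9 (KDM4A) methylation to detect demethylation of enzyme-specific histone peptides. Both enzymes are recombinant catalytic domains from E. coli, tested at the same enzyme concentration.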

Homo sapiens [8] = species: Homo sapiens; assay: Selectivity ratio of IC50 for recombinant KDM4A (1 to 350 residues) (unknown origin) to IC50 for recombinant KDM5B ARID/PhD1 domain deletion (1 to 755 residues) (unknown origin); method in brief: as §1
[9] = target: T2, Lysine-specific demethylase 5A; assay: Irreversible inhibition of KDM5A ARID/PhD1 domain deletion mutant (1 to 739 residues) (unknown origin) using 10 uM alpha-KG by succinate-glo demethylase assay
Method in brief: (§2)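 KDM5A(1−739)ΔAP (0.8 μM) preincubated 20 min with 2-fold serial dilutions of compound. Reaction started with αKG (10, 100 or 1000 μM) and H3(1−24)K4me3 (60 μM), 10 μM (NH4)2Fe(SO4)2, 100 μM ascorbate, 50 mM HEPES pH 8.0, 5% DMSO. Run 10 min at ambient temperature, n = 3; succinate read by Succinate-Glo luminescence.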

[10] = target: T2, Lysine-specific demethylase 5A; assay: Irreversible inhibition of KDM5A ARID/PhD1 domain deletion mutant (1 to 739 residues) (unknown origin) using 100 uM alpha-KG by succinate-glo demethylase assay; method in brief: as §2
[11] = target: T2, Lysine-specific demethylase 5A; assay: Irreversible inhibition of KDM5A ARID/PhD1 domain deletion mutant (1 to 739 residues) (unknown origin) using 1000 uM alpha-KG by succinate-glo demethylase assay; method in brief: as §2
[12] = target: T2, Lysine-specific demethylase 5A; assay: Irreversible inhibition of 0.4 uM KDM5A ARID/PhD1 domain deletion mutant (1 to 739 residues) (unknown origin) using 100 uM alpha-KG by succinate-glo demethylase assay
Method in brief: (§3)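 Succinate-Glo run with KDM5A(1−739)ΔAP at varied enzyme concentration and 100 μM αKG. H3(1−24)K4me3 60 μM, Fe(II) 10 μM, ascorbate 100 μM, HEPES pH 8.0, 5% DMSO.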

[13] = target: T2, Lysine-specific demethylase 5A; assay: Irreversible inhibition of 0.8 uM KDM5A ARID/PhD1 domain deletion mutant (1 to 739 residues) (unknown origin) using 100 uM alpha-KG by succinate-glo demethylase assay; method in brief: as §3
[14] = target: T2, Lysine-specific demethylase 5A; assay: Irreversible inhibition of 1.6 uM KDM5A ARID/PhD1 domain deletion mutant (1 to 739 residues) (unknown origin) using 100 uM alpha-KG by succinate-glo demethylase assay; method in brief: as §3
[15] = target: T2, Lysine-specific demethylase 5A; assay: Irreversible inhibition of KDM5A ARID/PhD1 domain deletion mutant (1 to 739 residues) (unknown origin) using alpha-KG measured immediately by succinate-glo demethylase assay
Method in brief: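 Compound and KDM5A(1−739)ΔAP either without preincubation or preincubated 20 min before αKG addition; activity read by Succinate-Glo.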

[16] = target: T2, Lysine-specific demethylase 5A; assay: Irreversible inhibition of KDM5A ARID/PhD1 domain deletion mutant (1 to 739 residues) (unknown origin) using alpha-KG by succinate-glo demethylase assay; method in brief: as §2
[17] = target: T2, Lysine-specific demethylase 5A; assay: Irreversible inhibition of KDM5A ARID/PhD1 domain deletion mutant (1 to 739 residues) (unknown origin) using alpha-KG as substrate by succinate-glo demethylase assay; settings: TDE = time-dependent effect; method in brief: as §2
[18] = target: T2, Lysine-specific demethylase 5A; assay: Irreversible inhibition of KDM5A ARID/PhD1 domain deletion mutant (1 to 739 residues) (unknown origin)
Method in brief: (§4)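 KDM5A (0.8 μM) preincubated with five inhibitor concentrations (0.01–5 μM). At each time point, mixture added to H3 peptide (60 μM) and αKG (100 μM) and stopped after 7 min. Log % remaining activity plotted against preincubation time; negative slopes fitted by nonlinear regression against [I] to give kinact and KI.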

[19] = target: T2, Lysine-specific demethylase 5A; assay: Irreversible inhibition of KDM5A ARID/PhD1 domain deletion mutant (1 to 739 residues) (unknown origin) assessed as Kinact to Ki ratio; method in brief: as §4
[20] = Effective permeability of the compound at pH 7.4 by PAMPA; type: ADME; settings: for Papp: read-out: Peff
Method in brief: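 PAMPA with a lipid/dodecane artificial membrane and pH 7.4 buffer in donor and acceptor wells. Compounds diluted from 10 mM DMSO stock to 0.05 mM final, 0.5% DMSO. Donor stirred during a 30 min permeation at room temperature. Donor and acceptor concentrations read by UV. Permeability given in 10−6 cm s−1: >100 high, 10–100 moderate, <10 low.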

[21] = Metabolic stability in human BT474 cell culture media assessed as parent compound remaining at 10 uM after 24 hrs by LC-MS/MS analysis; type: physicochemical; settings: read-out: Stability
[22] = target: T2, Lysine-specific demethylase 5A; assay: Irreversible inhibition of KDM5A ARID/PhD1 domain deletion mutant (1 to 739 residues) (unknown origin) at 100 uM using alpha-KG measured after 4 times of buffer exchange by succinate-glo demethylase assay
Method in brief: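 Enzyme–inhibitor complex preformed ([E] = 5 μM, initial [I] = 100 μM), then four buffer exchanges before Succinate-Glo activity measurement.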

[23] = target: T2, Lysine-specific demethylase 5A; assay: Binding affinity to KDM5A ARID/PhD1 domain deletion mutant (1 to 588 residues) (unknown origin) assessed as covalent modification of enzyme at 0.5 mM after 30 mins by ESI-tandem-MS analysis
[24] = Drug level in human BT474 cell culture media treated with isopropyl 2-((3-Aminophenyl)(2-(piperidin-1-yl)-ethoxy)methyl)thieno[3,2-b]pyridine-7-carboxylate at 10 uM after 24 hrs by LC-MS/MS analysis; type: physicochemical
BT-474 = assay: Growth inhibition of human BT474 cells at 0.11 to 3.5 uM measured every 4 hrs for 300 hrs by IncuCyte live cell imaging method; type: functional, cell-based
Method in brief: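 BT474 cells grown with compound; percent confluence tracked by IncuCyte live-cell imaging every 4 h over 300 h.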

[25] = target: T2, Lysine-specific demethylase 5A; assay: Inhibition of KDM5A in human MCF7 cells assessed as effect on H3K4me3 methylation levels at 1 to 10 uM after 30 hrs by Western blot analysis; type: cell-based
Method in brief: (§5)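 MCF7 breast cancer cells were exposed to compound, with a 0.1% DMSO control, for 30 or 48 h. Total cell lysates were then probed by Western blot with antibodies to histone methylation marks.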

[26] = target: T2, Lysine-specific demethylase 5A; assay: Inhibition of KDM5A in human MCF7 cells assessed as effect on H3K27me3 methylation levels at 1 to 10 uM after 30 hrs by Western blot analysis; type: cell-based; method in brief: as §5

Sequence of Lysine-specific demethylase 6A (O15550 whole entry, the tested form may be a part): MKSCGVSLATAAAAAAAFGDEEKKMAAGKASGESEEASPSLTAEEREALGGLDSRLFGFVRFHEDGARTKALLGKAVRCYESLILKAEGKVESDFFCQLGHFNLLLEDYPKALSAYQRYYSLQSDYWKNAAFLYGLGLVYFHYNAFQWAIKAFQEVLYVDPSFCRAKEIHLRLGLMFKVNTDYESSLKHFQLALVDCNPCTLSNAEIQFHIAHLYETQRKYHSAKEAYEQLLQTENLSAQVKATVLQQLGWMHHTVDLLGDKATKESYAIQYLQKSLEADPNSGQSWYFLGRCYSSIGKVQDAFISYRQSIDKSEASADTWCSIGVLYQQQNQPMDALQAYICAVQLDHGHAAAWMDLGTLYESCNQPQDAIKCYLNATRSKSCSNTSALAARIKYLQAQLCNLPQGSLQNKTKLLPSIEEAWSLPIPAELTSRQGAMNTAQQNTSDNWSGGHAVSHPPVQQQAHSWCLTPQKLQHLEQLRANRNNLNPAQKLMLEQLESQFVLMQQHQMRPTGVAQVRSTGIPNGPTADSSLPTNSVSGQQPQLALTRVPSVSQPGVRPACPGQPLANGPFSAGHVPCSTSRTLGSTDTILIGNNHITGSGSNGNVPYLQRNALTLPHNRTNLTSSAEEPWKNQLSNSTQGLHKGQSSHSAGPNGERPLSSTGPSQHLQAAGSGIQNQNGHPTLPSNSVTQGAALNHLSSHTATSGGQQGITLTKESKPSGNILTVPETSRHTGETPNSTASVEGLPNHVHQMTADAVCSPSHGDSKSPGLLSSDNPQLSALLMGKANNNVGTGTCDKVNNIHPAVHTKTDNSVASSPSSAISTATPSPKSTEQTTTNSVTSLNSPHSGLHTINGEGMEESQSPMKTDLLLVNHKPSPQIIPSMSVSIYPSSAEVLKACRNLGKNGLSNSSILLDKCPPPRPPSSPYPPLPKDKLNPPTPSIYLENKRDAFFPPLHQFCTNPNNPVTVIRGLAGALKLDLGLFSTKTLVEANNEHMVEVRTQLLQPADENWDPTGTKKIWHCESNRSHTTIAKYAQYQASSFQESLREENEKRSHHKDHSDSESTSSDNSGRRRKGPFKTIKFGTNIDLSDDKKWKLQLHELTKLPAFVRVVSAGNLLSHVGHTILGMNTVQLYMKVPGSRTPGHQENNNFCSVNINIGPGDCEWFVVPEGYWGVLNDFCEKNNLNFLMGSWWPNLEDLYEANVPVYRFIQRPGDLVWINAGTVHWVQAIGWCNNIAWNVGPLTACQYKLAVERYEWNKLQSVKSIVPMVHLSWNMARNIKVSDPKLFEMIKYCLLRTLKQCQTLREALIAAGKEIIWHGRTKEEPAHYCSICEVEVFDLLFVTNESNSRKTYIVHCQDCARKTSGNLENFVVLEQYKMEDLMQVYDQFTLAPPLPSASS
T2 sequence (P29375 whole entry, the tested form may be a part): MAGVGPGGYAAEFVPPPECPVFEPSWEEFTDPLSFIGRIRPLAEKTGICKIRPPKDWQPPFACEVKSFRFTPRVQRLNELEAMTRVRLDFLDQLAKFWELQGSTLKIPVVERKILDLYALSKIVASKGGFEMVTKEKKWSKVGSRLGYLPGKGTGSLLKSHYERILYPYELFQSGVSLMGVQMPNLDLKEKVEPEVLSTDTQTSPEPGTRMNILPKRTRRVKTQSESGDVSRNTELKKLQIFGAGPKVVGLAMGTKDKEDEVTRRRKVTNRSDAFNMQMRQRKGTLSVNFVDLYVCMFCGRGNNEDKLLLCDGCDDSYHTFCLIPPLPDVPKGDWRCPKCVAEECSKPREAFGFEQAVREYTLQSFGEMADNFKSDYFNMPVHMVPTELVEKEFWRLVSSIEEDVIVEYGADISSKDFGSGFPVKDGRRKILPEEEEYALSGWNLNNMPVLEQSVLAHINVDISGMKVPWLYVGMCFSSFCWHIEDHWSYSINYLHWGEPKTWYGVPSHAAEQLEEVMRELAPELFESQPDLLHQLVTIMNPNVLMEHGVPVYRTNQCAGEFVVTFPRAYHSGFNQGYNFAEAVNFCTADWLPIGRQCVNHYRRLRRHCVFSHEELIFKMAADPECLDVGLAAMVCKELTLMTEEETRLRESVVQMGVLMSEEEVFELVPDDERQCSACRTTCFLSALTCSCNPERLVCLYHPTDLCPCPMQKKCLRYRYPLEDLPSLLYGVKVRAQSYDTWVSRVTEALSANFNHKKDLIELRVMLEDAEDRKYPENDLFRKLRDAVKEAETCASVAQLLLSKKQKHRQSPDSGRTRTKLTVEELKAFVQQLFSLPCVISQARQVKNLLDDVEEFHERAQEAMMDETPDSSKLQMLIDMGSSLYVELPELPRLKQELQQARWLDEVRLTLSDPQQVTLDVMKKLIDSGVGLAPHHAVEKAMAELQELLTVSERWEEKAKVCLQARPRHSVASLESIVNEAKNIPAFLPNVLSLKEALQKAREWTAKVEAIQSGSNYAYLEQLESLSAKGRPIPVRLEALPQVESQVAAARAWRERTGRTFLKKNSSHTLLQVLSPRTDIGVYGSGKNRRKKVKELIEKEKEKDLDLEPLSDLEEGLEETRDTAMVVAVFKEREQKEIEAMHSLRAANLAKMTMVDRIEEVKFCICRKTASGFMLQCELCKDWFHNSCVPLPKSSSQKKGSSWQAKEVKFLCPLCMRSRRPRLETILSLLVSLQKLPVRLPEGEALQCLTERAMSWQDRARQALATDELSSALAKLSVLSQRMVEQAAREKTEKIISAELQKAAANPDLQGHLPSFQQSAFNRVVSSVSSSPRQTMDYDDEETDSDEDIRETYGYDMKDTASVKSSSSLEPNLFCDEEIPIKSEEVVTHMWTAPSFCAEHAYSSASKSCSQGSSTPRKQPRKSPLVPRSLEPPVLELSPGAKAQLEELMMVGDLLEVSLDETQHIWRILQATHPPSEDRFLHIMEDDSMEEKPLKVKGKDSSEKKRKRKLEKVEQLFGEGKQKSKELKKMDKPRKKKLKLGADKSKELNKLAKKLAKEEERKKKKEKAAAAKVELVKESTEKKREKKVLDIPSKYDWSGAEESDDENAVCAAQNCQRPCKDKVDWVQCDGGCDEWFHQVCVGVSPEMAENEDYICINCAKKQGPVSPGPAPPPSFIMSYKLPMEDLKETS

| Structure (SMILES) | IC50 [1] [µM] | IC50 [2] [µM] | IC50 [3] [µM] | Kd [4] [µM] | Ratio IC50 (Homo sapiens [5]) | Ratio IC50 (Homo sapiens [6]) | IC50 [7] [µM] | Ratio IC50 (Homo sapiens [8]) | remaining at 24 h, 10 µM [21] [%] | also measured |
| --- | --- | --- | --- | --- | --- | --- | --- | --- | --- | --- |
| C=CC(=O)N1CCCN(c2cc(NCCC(=O)O)nc(-c3ccccn3)n2)CC1 | 230 | 71 | 39 | 6 | 3.2 to 3.6 | 1.5 to 1.8 | – | – | – | – |
| CN(C)C/C=C/C(=O)Nc1cccc(C(OCCN2CCCCC2)c2cc3nccc(C(=O)O)c3s2)c1 (configuration not stated) | – | – | – | – | – | – | 5.3 | 24 | 60 | IC50 [9]: 0.1 µM; IC50 [10]: 0.11 µM; IC50 [11]: 0.18 µM; IC50 [12]: 0.06 µM; IC50 [13]: 0.18 µM; IC50 [14]: 0.36 µM; IC50 [15]: 0.11 µM; IC50 [16]: 1.24 µM; inhibition [17]: Tde; Ki [18]: 0.41 µM; Kinact [18]: 0.198 min⁻¹; Ratio [19]: 8 ×10³ /M/s; Papp [20]: < 1 ×10⁻⁶ cm/s; inhibition [22]: Active; Activity [23]: Active |
| Nc1cccc(C(OCCN2CCCCC2)c2cc3nccc(C(=O)O)c3s2)c1 (configuration not stated) | – | – | – | – | – | – | 4.2 | 8.6 | 93 | IC50 [9]: 0.7 µM; IC50 [10]: 5.4 µM; IC50 [11]: > 100 µM; IC50 [15]: 5.5 µM; IC50 [16]: 4.9 µM; Papp [20]: 52.7 ×10⁻⁶ cm/s; Drug metabolism [24]: Metabolite_Detected; inhibition [22]: inactive; Activity [23]: inactive |
| CC(C)OC(=O)c1ccnc2cc(C(OCCN3CCCCC3)c3cccc(N)c3)sc12 (configuration not stated) | – | – | – | – | – | – | – | – | 75 | Peff [20]: 1018 ×10⁻⁶ cm/s; growth inhibition (GI) (BT-474): Active |
| CN1CCCC1CCOC(c1cc2nccc(C(=O)O)c2[nH]1)c1ccccc1Cl (configuration not stated) | – | – | – | 0.15 | – | – | – | – | – | – |
| CCOC(=O)CCNc1cc(N2CCc3ccccc3CC2)nc(-c2ccccn2)n1 | – | – | – | – | – | – | – | – | – | inhibition [25]: Active; inhibition [26]: Active |
| CN1CCCC1CCOC(c1cc2nccc(C(=O)O)c2s1)c1ccccc1Cl (configuration not stated) | – | – | – | 0.26 | – | – | 2.2 | 7 | – | – |
| C=CS(=O)(=O)N1CCCN(c2cc(NCCC(=O)O)nc(-c3ccccn3)n2)CC1 | 290 | 83 | 55 | 9 | 3.2 to 3.6 | 1.5 to 1.8 | – | – | – | – |
| O=C(O)CCNc1cc(N2CCc3ccccc3CC2)nc(-c2ccccn2)n1 | 400 | 110 | 69 | 12 | 3.2 to 3.6 | 1.5 to 1.8 | – | – | – | – |
